STEP inh: STEP phosphatase inhibitors, primary screen, biochemical, fluorescence intensity, uHTS | Tyrosine-protein phosphatase non-receptor type 5 (Homo sapiens), P54829 | recombinant STEP, OMFP fluorogenic substrate | AID 588621, 2011 | inhibition, % at 20 µM | 360,000 compounds, 0.25% hits;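 active = inhibition at 20 µM, scaled per plate between control wells, above about 37%, limit read from the data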;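 note: 0% = DMSO with enzyme and substrate and 100% = substrate only without enzyme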
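Measure: Control-normalized % inhibition with plate pattern correction | Test system: STEP phosphatase, cell-free reaction | Medium: pH 6.0 Bis-Tris with DTT and Tween 20 | Technique: Fluorescence, 480/540 nm | Times: Reaction 20 min, ambient temperature | Doses: Single compound dose of 20 µM, 1% DMSO final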
SUMO1 PPI mod: modulators of SUMO1 protein-protein interactions, primary screen, biochemical, uHTS. Small ubiquitin-related modifier 1 (Homo sapiens), P63165. SUMO1 binding to a labelled peptide, TR-FRET, 1 h. inhibition, % at 20 µM. 360,000 compounds, 0.33% hits. AID 602429, 2012; in the data active = inhibition above about 37%
Rpn11 block: Rpn11 (PSMD14) deubiquitinase inhibitors, primary screen, biochemical, fluorescence polarization, uHTS. 26S proteasome non-ATPase regulatory subunit 14 (Homo sapiens), O00487. human 26S proteasome, Ub4-pepOG fluorescence polarization; 20S core pre-blocked with epoxomicin. inhibition, % at 20 µM. 360,000 compounds, 0.59% hits;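 active = inhibition at 20 µM, scaled to each plate's controls, above about 33%, limit read from the data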
Scp-1 inhibitor: Scp-1 phosphatase inhibitors, primary screen, biochemical, colorimetric, uHTS. Carboxy-terminal domain RNA polymerase II polypeptide A small phosphatase 1 (Homo …. Recombinant Scp1, phosphopeptide, malachite green phosphate absorbance. inhibition, % at 20 µM. 340,000 compounds, 0.88% hits;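 active = inhibition above about 50% at 20 µM, limit read from the data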;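 note: plate controls were DMSO wells with enzyme for no effect and wells lacking enzyme for full effect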
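Test system: SCP-1 phosphatase catalytic domain, residues 76-261 | Compound dosing: One concentration, 20 µM, with 1.0% DMSO | Schedule: 45 min room-temperature reaction, 5 min colour, 30 min stabiliser | Detection: Absorbance at 630 nm | Read-out basis: % inhibition of SCP-1 phosphate liberation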
LMPTP inh: LMPTP phosphatase inhibitors, primary screen, biochemical, fluorescence intensity, uHTS; inhibition, % at 20 µM; Low molecular weight phosphotyrosine protein phosphatase (Homo sapiens), P24666; recombinant LMPTP-A, OMFP fluorogenic substrate; 360,000 compounds, 0.22% hits;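 active = compounds that cut the enzyme signal by at least half of the control window in the single-dose screen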;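 note: plate controls were DMSO wells with enzyme plus substrate for no effect and substrate without enzyme for full effect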
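Assay system: LMPTP-A enzyme. Input: 0.625 nM LMPTP-A final. Probe or stimulus: 400 µM OMFP. Compound dosing: single 20 µM dose. Schedule: 50 min dark incubation at room temperature. Detection: fluorescence intensity of OMFP turnover product. Read-out: percent inhibition versus substrate-only and uninhibited controls. Benchmarks: no-enzyme low control, uninhibited high control.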
DNMT1 inh: human DNMT1 methyltransferase inhibitors, primary screen, biochemical, molecular beacon, fluorescence, HinP1I cleavage, uHTS | inhibition (reported as % activation of signal), % at 10 µM | AID 588458, 2011 | DNA (cytosine-5)-methyltransferase 1 (Homo sapiens), P26358 | 360,000 compounds, 0.83% hits; in the data active = inhibition above about 50%
Target sequence (P26358 504-1616 limits assumed): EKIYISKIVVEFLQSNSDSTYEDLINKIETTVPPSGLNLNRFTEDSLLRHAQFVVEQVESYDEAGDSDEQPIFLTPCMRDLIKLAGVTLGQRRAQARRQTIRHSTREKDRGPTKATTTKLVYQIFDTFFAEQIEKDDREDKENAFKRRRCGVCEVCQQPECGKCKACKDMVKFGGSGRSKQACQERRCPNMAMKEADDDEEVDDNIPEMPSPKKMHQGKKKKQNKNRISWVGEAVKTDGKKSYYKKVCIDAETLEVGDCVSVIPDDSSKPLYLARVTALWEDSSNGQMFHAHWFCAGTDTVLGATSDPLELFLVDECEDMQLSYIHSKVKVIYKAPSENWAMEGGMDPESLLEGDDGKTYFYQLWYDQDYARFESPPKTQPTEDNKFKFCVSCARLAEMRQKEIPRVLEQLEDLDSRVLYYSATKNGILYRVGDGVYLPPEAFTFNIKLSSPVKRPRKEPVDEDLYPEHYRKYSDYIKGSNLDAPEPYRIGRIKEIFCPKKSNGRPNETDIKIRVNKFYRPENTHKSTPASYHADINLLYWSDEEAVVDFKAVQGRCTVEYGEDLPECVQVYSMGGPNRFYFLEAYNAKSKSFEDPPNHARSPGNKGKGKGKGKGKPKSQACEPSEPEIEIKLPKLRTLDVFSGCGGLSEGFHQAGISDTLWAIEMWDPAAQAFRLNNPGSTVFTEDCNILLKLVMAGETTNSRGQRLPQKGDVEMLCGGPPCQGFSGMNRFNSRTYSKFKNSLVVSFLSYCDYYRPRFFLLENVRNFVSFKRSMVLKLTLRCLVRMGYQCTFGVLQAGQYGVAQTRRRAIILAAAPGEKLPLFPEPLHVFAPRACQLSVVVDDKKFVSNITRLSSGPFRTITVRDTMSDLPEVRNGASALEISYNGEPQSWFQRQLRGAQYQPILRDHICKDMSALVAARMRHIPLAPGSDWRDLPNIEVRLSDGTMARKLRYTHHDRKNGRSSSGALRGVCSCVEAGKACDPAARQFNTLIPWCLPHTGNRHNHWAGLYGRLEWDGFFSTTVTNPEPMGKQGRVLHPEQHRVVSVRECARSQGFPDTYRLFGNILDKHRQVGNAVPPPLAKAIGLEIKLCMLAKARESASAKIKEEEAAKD
Numbers without * were called inactive; x = no result given. Compounds with a hit are over-represented: about 2.3% of the library has one in this group of screens.

SMILES | STEP inh | SUMO1 PPI mod | Rpn11 block | Scp-1 inhibitor | LMPTP inh | DNMT1 inh
Cc1nnc(SCC(=O)NCc2ccco2)[nH]c1=O | 2 | 9 | -10 | 18 | -1 | 20
CC(C)NC(=O)c1cc(C2CCCCN2C(=O)c2ccc(C#N)cc2)on1 (stereo unspecified) | 2 | -1 | 0 | x | -2 | -4
CCNc1ccc(S(=O)(=O)N(C)C)cc1[N+](=O)[O-] | -1 | -15 | -2 | 59* | 0 | 4
CCN(CC)c1ccc(/C=N/NC(=O)Cc2nnc(NC(=O)Nc3ccccc3)s2)cc1 | 4 | -3 | -2 | -3 | 1 | 50*
CC1=C(C#N)c2nc(N)c(C#N)c(C)c2/C1=C\c1ccc(OCC(=O)O)c(Cl)c1 | 1 | 37* | 16 | 3 | 32 | -1
CCCN(C(=O)c1cc(-c2ccco2)nc2ccccc12)c1c(N)n(Cc2ccccc2)c(=O)[nH]c1=O | 6 | 0 | -14 | 74* | 13 | 38
O=C(CSc1nnc(Nc2ccccc2F)s1)NC1CCS(=O)(=O)C1 (stereo unspecified) | -5 | 2 | -11 | 0 | 0 | 5
Nc1ccc(C(=O)Nc2nc3ccccc3s2)cc1 | 0 | 2 | -5 | 60* | -1 | -4
Cc1nc(NC(=O)c2ccccc2)sc1-c1csc(Nc2ccc(C(=O)O)cc2)n1 | 1 | 92* | 4 | 80* | 43 | -6
Cc1ccc(S(=O)(=O)c2n[nH]n3c2nc(=O)c2ccccc23)cc1 | 0 | 17 | 7 | -5 | -1 | 1
c1ccc(CSc2nc3ccccc3[nH]2)cc1 | -4 | -1 | -4 | -7 | -2 | -1
COc1ccc(-c2cc(=O)c3c(C)cc(O)cc3o2)cc1 | 3 | 45* | 33 | 47 | 18 | 8
O=C(Nc1ccc(-n2nncc2-c2ccco2)cc1)c1cc2ccccc2oc1=O | 45* | 57* | x | 35 | 20 | 112*
CCOc1ccc(S(=O)(=O)N2CCN(Cc3ccco3)CC2)cc1 | -2 | 0 | -2 | -2 | 1 | -1
CC(NC(=O)Cc1ccc(NS(=O)(=O)c2cccc(C(F)(F)F)c2)cc1)c1ccccn1 (stereo unspecified) | -2 | -2 | 1 | 8 | 0 | -3
Cc1ccc(/C=C(\CCC(=O)O)c2nc3ccccc3s2)cc1[N+](=O)[O-] | 3 | -9 | -4 | -9 | 0 | 0
COc1ccccc1-c1sc2cc3c(cc2c1-c1ccc2c(c1)OCO2)OCO3 | -3 | -6 | -2 | 68* | 2 | 9
Cc1onc(-c2ccccc2)c1C(=O)Nc1nnc(-c2ccncc2)s1 | -2 | 13 | 3 | -4 | 1 | 1
COc1ccc(-c2nc3ccc(Br)cn3c2CC(C)(C)C)cc1OC | 1 | -4 | 3 | x | 1 | -4
COc1cccc(CC(=O)N2CCC(n3nccc3NC(=O)C3CCOC3)CC2)c1 (stereo unspecified) | -2 | 1 | 1 | -10 | -1 | 0
CN1CCc2c(sc3nc(NN)n(-c4ccc(Cl)cc4)c(=O)c23)C1 | -2 | -4 | 46* | -11 | 21 | -2
NC(=O)c1ccc2c(=O)n3c(-c4cc(Cl)c(N)c(Cl)c4)csc3nc2c1 | 10 | 56* | -1 | 8 | 8 | -7
CCOC(=O)C(=C1Nc2ccccc2N1)n1c(-c2cccnc2)nc2ccccc21 | x | -24 | x | x | 2 | x
CC(NCc1ccc2c(c1)OCO2)C(=O)NC1CCCCC1 (stereo unspecified) | 2 | -2 | 0 | -8 | -2 | 4
